# Compound activity as filed in PubChem BioAssay.
# This is a sample that favours compounds with a hit; in the whole collection about 2.5% have one here.
# TRPC6 inhibitor: mouse TRPC6 channel inhibition; B-score at 10 µM; Q61143; HEK293-TRPC6, membrane potential dye, ACh-evoked depolarization; hits give low values; AID 2553; 310,000 tested, 1.1% active;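 active means B-score under library mean minus 3 SD, initial fluorescence not abnormally high, positive integrated signal ratio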;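 further: B-score derived from integrated fluorescence ratio over the kinetic read; more negative B-score means stronger inhibition of depolarization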
# Target sequence (Q61143 whole entry, looked up): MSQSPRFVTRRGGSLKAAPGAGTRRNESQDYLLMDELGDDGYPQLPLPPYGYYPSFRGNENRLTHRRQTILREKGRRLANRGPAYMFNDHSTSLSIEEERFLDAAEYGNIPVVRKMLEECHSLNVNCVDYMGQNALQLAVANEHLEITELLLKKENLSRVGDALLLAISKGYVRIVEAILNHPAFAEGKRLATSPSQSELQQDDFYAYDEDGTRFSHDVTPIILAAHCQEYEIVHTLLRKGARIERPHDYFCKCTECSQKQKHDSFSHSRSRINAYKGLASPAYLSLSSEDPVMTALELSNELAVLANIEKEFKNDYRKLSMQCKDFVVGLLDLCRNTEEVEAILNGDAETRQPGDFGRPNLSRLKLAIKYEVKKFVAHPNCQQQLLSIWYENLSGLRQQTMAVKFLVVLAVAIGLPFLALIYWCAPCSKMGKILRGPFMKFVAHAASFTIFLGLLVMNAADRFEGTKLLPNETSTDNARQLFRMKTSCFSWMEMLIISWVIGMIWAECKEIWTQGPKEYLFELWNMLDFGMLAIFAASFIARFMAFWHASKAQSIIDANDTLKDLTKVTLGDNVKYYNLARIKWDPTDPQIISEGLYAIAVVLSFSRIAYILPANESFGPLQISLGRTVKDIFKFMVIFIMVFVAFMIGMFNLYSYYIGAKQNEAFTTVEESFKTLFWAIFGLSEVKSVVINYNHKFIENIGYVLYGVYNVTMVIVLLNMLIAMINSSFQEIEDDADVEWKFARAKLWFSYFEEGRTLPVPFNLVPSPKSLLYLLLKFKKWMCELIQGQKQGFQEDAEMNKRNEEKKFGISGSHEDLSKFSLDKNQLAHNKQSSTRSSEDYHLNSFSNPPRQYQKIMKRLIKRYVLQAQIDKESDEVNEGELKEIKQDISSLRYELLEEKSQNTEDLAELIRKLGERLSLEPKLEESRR
# Pemphigus Ab inh: inhibitors of pemphigus antibody binding to human desmoglein-3; P32926; DSG3-coupled beads, scFv-anti-DSG3-GFP binding, flow cytometry; hits give low values; binding (percent of control), % at 10 µM; 310,000 tested, 0.48% active; AID 588358;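 active means binding more than 3 SD below its plate's average and above zero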;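 further: hits lower antibody fragment binding to DSG3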
# TRPC4 potent: allosterically enhances the mouse TRPC4 cation channel; Q9QUQ5; HEK293 TRPC4beta/mu-opioid, DAMGO EC20, Fluo-4 Ca2+ flux; hits give high values; B-score at 10 µM; 310,000 tested, 0.42% active; AID 2227;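 active means B-score of calcium response area above 5 SD of library B-scores, with initial fluorescence ratio within 5 SD of library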;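 further: B-score of integrated fluorescence ratio over time as area under calcium response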
# TRPC4 inh: TRPC4 (mouse) channel inhibition. HEK293 TRPC4beta/mu-opioid, DAMGO-evoked Fluo4 calcium flux; hits give low values. B-score at 10 µM. 300,000 tested, 0.39% active. AID 2247;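 active means B-score over 3 SD under the library average, no early fluorescence shift, positive overall ratio signal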
#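 Material: HEK293 cells with stable TRPC4beta plus mu-opioid receptor expression / Probe or stimulus: DAMGO in two steps, submaximal then maximal / Compound: single concentration per test compound / Technique: kinetic Fluo4 fluorescence imaging of calcium influx / Read-out: per-well B score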
# TRPC4 act: TRPC4 (mouse) channel activation; 310,000 tested, 0.49% active; HEK293 TRPC4beta/mu-opioid, Fluo4 calcium fluorescence; hits give high values; B-score at 10 µM;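 active means B-score above 5 SD of library B-scores, and initial fluorescence ratio not above library mean plus 5 SD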;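 further: positive B-score marks a calcium rise read as TRPC4 activation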
#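 Assay system – TRPC4beta and mu-opioid receptor HEK293 stable cells · Measured by – Fluo4 fluorescence, kinetic · Schedule – dye loading 45 min room temperature, 110 s kinetic read · Read-out – B-scored integrated calcium fluorescence ratio · Controls – buffer and maximal DAMGO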
# TRPC6 activator: activators of mouse TRPC6 channel. Q61143. HEK293-TRPC6 membrane potential dye fluorescence; hits give high values. B-score at 10 µM. 310,000 tested, 0.13% active;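 active means B-score of the integrated fluorescence ratio above library mean plus 3 SD, and starting fluorescence ratio within library mean plus 5 SD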;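 further: higher score means more depolarization so channel activation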
# * = called active by the depositor; i = inactive; ? = inconclusive; . = no result shown; ! = a repeat was not active.
SMILES,TRPC6 inhibitor,Pemphigus Ab inh,TRPC4 potent,TRPC4 inh,TRPC4 act,TRPC6 activator
CCCCNS(=O)(=O)c1ccc(Br)cc1N1CCC[C@H]1CO,.,96,.,.,.,.
O=C(Nc1ccc(Cl)c(S(=O)(=O)N2CCOCC2)c1)c1ccncc1,.,100,.,.,.,.
O=c1[nH]c(=S)[nH]c2nc(-c3cccs3)cc(C(F)(F)F)c12,i,71*,i,i,i,i
O=C1N=c2ccccc2=C1c1sc(=S)n(NC(=O)c2ccccc2)c1O,i,118,i,i,i,i
COc1cc(CN2CCCC(C(=O)c3ccc4c5c(cccc35)CC4)C2)cc(OC)c1O (configuration not stated),i,97,i,i,44*,i
O=C(NCC(c1ccc(F)cc1)N1CCOCC1)c1ccc([N+](=O)[O-])o1 (configuration not stated),.,126,.,.,.,.
N#Cc1ccccc1OCC(=O)Nc1ccccc1C(=O)NC1CC1,i,109,i,i,i,i
CCC1CCc2sc(C(=O)NCC(c3ccc(OC)cc3)N3CCCC3)cc2C1 (configuration not stated),i,124,i,i,55*,i
Cc1ccc2[nH]c(C)c(/C=C/c3cc[n+](C)cc3)c2c1,i,380,i,i,i,i
COCCn1c(SCC(=O)NC2CCCC2)nnc1C(C)C,i,97,i,i,i,i
CN1CCN(C(=O)N2c3ccccc3C=Cc3ccccc32)CC1,i,87,13*,i,i,i
O=C(c1ccc2c3c(cccc13)CC2)C1CCCN(Cc2cccnc2)C1 (configuration not stated),i,107,i,i,81*,i
CC(/C=N/n1c(-c2cccnc2)n[nH]c1=S)=C\c1ccccc1,i,100,i,i,i,i
CC1=NN(c2ccccc2)C(=O)/C1=C/c1ccc(Cl)cc1,i,115,10*,i,i,i
CC(C)(CO)NCc1ccccc1OCC(=O)Nc1ccccc1,i,86,i,i,i,i
CCN(CC)CCCNC(=O)c1cc2nc(-c3ccccc3)cc(C(F)(F)F)n2n1,i,121,11*,i,i,i
CCN1CCN(c2ccc(S(=O)(=O)N3CCCCC3)cc2NC(=O)Cc2c(F)cccc2Cl)CC1,i,105,11*,i,i,i
CCOc1ccc(CCNC(=O)c2ccc3c(=O)[nH]c4c(C(=O)NC(C)C)sc(=S)n4c3c2)cc1,i,139,18*,i,i,i
Cc1ccc(OCC(=O)c2c(O)c3ccccc3oc2=O)cc1C,i,105,i,i,i,i
CNCC[C@H](Oc1cccc2ccccc12)c1cccs1,-5.7*!,119,i,i,i,i
COc1ccccc1N1CCN(CC(=O)Nc2ccc(CN3CCCCC3)cc2)CC1,i,100,i,i,i,i
Cn1c(N)c(C(=O)Nc2c(Cl)cccc2Cl)sc1=S,i,122,i,i,i,i
CN1c2ccccc2-c2ccccc2S1(=O)=O,.,104,.,.,.,.
CC(Oc1ccc2c3c(c(=O)oc2c1)CCC3)C(=O)NCc1ccccn1 (configuration not stated),i,99,i,i,i,i
COc1cc(/C=C2\C(=N)N3N=C(S(C)(=O)=O)SC3=NC2=O)ccc1OC(=O)c1cccs1,i,104,i,-7*,i,i
CCc1ccc(C2=NN(C(C)=O)C(c3ccco3)C2)cc1 (configuration not stated),i,96,i,i,i,i
COc1ccc(NC(=O)c2ccc(-c3ccccc3)cc2)cc1S(=O)(=O)N1CCOCC1,i,88*,i,i,i,i
COc1ccc(NC(=O)CCCNC(=O)Cn2cnc3sc4c(c3c2=O)CCCC4)c(OC)c1,i,?,i,i,i,i
COc1ccc2nc(C)cc(N3CC(C)OC(C)C3)c2c1 (configuration not stated),i,.,i,i,i,i
